Measured values taken from ChEMBL document CHEMBL1165857, “Novel 3-alkanoyl/aroyl/heteroaroyl-2H-chromene-2-thiones: synthesis and evaluation of their antioxidant activities” (Eur J Med Chem, 2010).
Converted amounts (≈) assume the structure as drawn.

Legend:
[1] = Protective index against GS radical-induced curcumin depletion at 10 ug/ml irradiated at 100 Gy
Summary of the method: (§1)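 Reaction solution: 20 μM curcumin and 15 mM GSH in 60% methanol, with sample at 10 μg/mL. Control had no sample. Solutions were γ-irradiated to generate GS• radicals; doses up to 250 Gy, with PI reported at 100 Gy. Curcumin depletion followed by absorbance at 425 nm against a blank. Protective index (%) derived from depletion with versus without sample.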

[2] = Antioxidant activity assessed as inhibition of glutathione-induced curcumin depletion at 10 ug/ml; format: functional; summary of the method: as §1
[3] = test system: Radical scavenging activity; test: Antioxidant activity assessed as DPPH radical scavenging activity; format: functional
Summary of the method: (§2)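 DPPH (100 μM) in absolute methanol, compounds at 0–1000 μg/mL, in triplicate. After 30 min in the dark at room temperature, absorbance read at 515 nm against a blank. Percent decoloration taken relative to a methanol-treated control with DPPH and no sample; IC50 calculated in μg/mL.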

[4] = DPPH radical scavenging activity assessed as ascorbic acid equivalent antioxidant capacity; format: functional
Summary of the method: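 DPPH IC50 determined as above (100 μM DPPH in methanol, 30 min dark, room temperature, 515 nm). AEAC in mg ascorbic acid/g sample calculated as IC50(ascorbate)/IC50(sample) × 1000.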

[5] = test system: Radical scavenging activity; test: Antioxidant activity assessed as DPPH radical scavenging activity at 250 ug/ml; format: functional; summary of the method: as §2

| SMILES | IC50 [3] | PI [1] | INH [2] | Activity [4] | Activity [5] |
| --- | --- | --- | --- | --- | --- |
| COc1cccc2cc(C(=O)c3cccs3)c(=S)oc12 | 31.2 µg/mL (≈ 103 µM) | 56.9% | 2.41 µM | 121 mg/g | – |
| COc1cccc2cc(C(C)=O)c(=S)oc12 | 358.67 µg/mL (≈ 1530 µM) | – | – | – | – |
| O=C(c1ccc(Cl)cc1)c1cc2cc(Br)ccc2oc1=S | 850.41 µg/mL (≈ 2240 µM) | – | – | – | – |
| CC(=O)c1cc2ccccc2oc1=S | 35.01 µg/mL (≈ 171 µM) | 45.8% | 3.27 µM | 111 mg/g | – |
| Cc1ccc(C(=O)c2cc3ccccc3oc2=S)cc1 | 551.57 µg/mL (≈ 1970 µM) | – | – | – | – |
| O=C(c1ccc(Cl)cc1)c1cc2ccccc2oc1=S | 537.58 µg/mL (≈ 1790 µM) | – | – | – | – |

Now from value to molecule, other results behind:

| IC50 [3] | SMILES | PI [1] | INH [2] | Activity [4] | Activity [5] |
| --- | --- | --- | --- | --- | --- |
| 95.57 µg/mL (≈ 289 µM) | COc1cccc2cc(C(=O)c3ccc(Cl)cc3)c(=S)oc12 | 25.2% | – | 40 mg/g | – |
| 603.43 µg/mL (≈ 1850 µM) | COc1ccc(C(=O)c2cc3cccc(OC)c3oc2=S)cc1 | – | – | – | – |
| 1112.83 µg/mL (≈ 2970 µM) | COc1ccc(C(=O)c2cc3cc(Br)ccc3oc2=S)cc1 | – | – | – | – |
| 233.71 µg/mL (≈ 753 µM) | COc1cccc2cc(C(=O)c3ccc(C)cc3)c(=S)oc12 | 3.65% | – | 16.4 mg/g | – |
| 1579.25 µg/mL (≈ 5330 µM) | COc1ccc(C(=O)c2cc3ccccc3oc2=S)cc1 | – | – | – | 6.41% |
| 98.72 µg/mL (≈ 333 µM) | COc1cccc2cc(C(=O)c3ccccc3)c(=S)oc12 | 10.9% | – | 38.7 mg/g | – |
